Measurements published in paper PMC3313473 (Free radical biology & medicine, 2011).

Tests used:
[1] = tested on: primary human skeletal muscle cells (proliferating, differentiating, differentiated); experiment: MTS cell viability assay; format: cell-based; details: 48 h
[2] = tested on: primary human skeletal myotubes; experiment: Morphological imaging and cell counting of myotubes; format: cell-based; details: 5 µM
[3] = tested on: citrate synthase activity in primary human myotubes; experiment: Citrate synthase activity in myotubes; format: cell-based; details: simvastatin-treated myotubes
primary human myotubes = experiment: Mitochondrial superoxide production, MitoSOX Red flow cytometry; format: cell-based; details: 5 µM, 48 h
[4] = tested on: primary human skeletal myotubes; experiment: Intracellular ROS generation, DCF-DA staining; format: cell-based; details: simvastatin treated myotubes
[5] = tested on: primary human skeletal myotubes; experiment: TUNEL assessment of apoptotic myonuclei; format: cell-based; details: 5 µM, 48 h
How it was run: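 Coverslip-grown myotubes exposed 48 h to test compound or 0.1% DMSO vehicle; fixed in 4% paraformaldehyde/PBS (pH 7.4) 20 min RT, permeabilized with 0.1% Triton X-100 in 0.1% sodium citrate 10 min at 4°C. TdT/fluorescein-dUTP labelling 60 min at 37°C, humidified, dark; DAPI counterstain. DNase I positive and label-only negative controls. Positive myonuclei counted over multiple sections as % of DAPI nuclei.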

Bax = experiment: Western immunoblot of Bax; format: cell-based, human; details: 5 µM, 48 h
Bcl-2 = experiment: Western immunoblot of Bcl-2; format: cell-based, human; details: 5 µM, 48 h
isolated myofibers = details: 50 µM simvastatin; ref Sirvent et al. 29; cited from earlier work
mitochondrial PTP = details: ref Velho et al. 37; cited from earlier work

CCC(C)(C)C(=O)O[C@H]1C[C@@H](C)C=C2C=C[C@H](C)[C@H](CC[C@@H]3C[C@@H](O)CC(=O)O3)[C@H]21 [simvastatin]
IC50 ([1]; Homo sapiens, read-out: IC50 for viability, proliferating cells, 48 h, MTS): 5 µM
Changes in the morphology of myotubes ([2]; 24 h): not visible
Changes in the morphology of myotubes ([2]; 48 h): less dense and atrophied
Fewer myotubes compared with DMSO-treated controls ([2]; 48 h): 22.3%
Myotube cell number ([2]; 48 h): 0.87 × 10^6 cells/ml
Citrate synthase activity [3]: 9.89 ± 1.04 µmol/g/min
Increase in O2•− generation compared to DMSO control (primary human myotubes): approximately 44%
MitoSOX Red mean fluorescence intensity (primary human myotubes; representative histogram): 46.1 counts
DCF-DA staining compared with control [4]: increased staining
TUNEL-positive nuclei compared with control [5]: More TUNEL-positive nuclei
Bax protein levels higher than control (Bax): 53%
Bcl-2 protein levels greater than DMSO control (Bcl-2): 100%
Maximal ADP-stimulated respiration supported by complex I substrates (glutamate + malate) (isolated myofibers): significantly impaired
In vivo and in vitro calcium-dependent mitochondrial PTP opening (mitochondrial PTP): increased

CC(O)(CCO)CC(=O)O (stereo not shown) [mevalonate]
Effect of mevalonate on simvastatin-induced decrease in cell viability ([1]; differentiating cells, 1 µM simvastatin + 50 µM mevalonate): prevented
Effect of mevalonate on simvastatin-induced decrease in cell viability ([1]; proliferating cells, 5 µM simvastatin + 50 µM mevalonate): prevented
